Source: ChEMBL document CHEMBL1142648, “Enhancement in antimicrobial activity of 2-(phenyl)-3-(2-butyl-4-chloro-1H-imidazolyl)-5-butylate isoxazolidine” (2005)
Values after ≈ are worked out from the molar mass of the structure shown.

Key:
[1] = test system: Bacillus subtilis; assay: Minimum inhibitory concentration against Bacillus subtilis; assay type: functional
Outline: (§1)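 Broth tube dilution in brain heart infusion broth, 5 mL final volume. Compounds were dissolved in DMSO, diluted 1:9 with water, then serially diluted in medium. Cells were added at a final 2 × 10^3 CFU/mL and incubated at 37 °C for 24 h. Turbidity was read at 640 nm. MIC is the lowest concentration with no growth, confirmed by spreading 10 µL of clear tubes on BHI agar.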

[2] = test system: Fusarium verticillioides; assay: Minimum inhibitory concentration against Fusarium moniliforme; assay type: functional
Outline: (§2)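 Fungal MIC by tube dilution in potato dextrose broth, 5 mL final volume. Compounds were taken up in DMSO, diluted 1:9 with water, then serially diluted in medium. Spore suspension was added at a final 2 × 10^3 CFU/mL and incubated at 28 °C for 48 h. Absorbance was read at 640 nm. MIC is the lowest no-growth concentration, checked by subculturing 10 µL onto potato dextrose agar and examining under a microscope.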

[3] = test system: Staphylococcus aureus; assay: Minimum inhibitory concentration against Staphylococcus aureus; assay type: functional; outline: as §1
[4] = test system: Aspergillus niger; assay: Minimum inhibitory concentration against Aspergillus niger; assay type: functional; outline: as §2
[5] = test system: Cephalosporium; assay: Minimum inhibitory concentration against Cephalosporium acremonium; assay type: functional, Hapsidospora chrysogena; outline: as §2
[6] = test system: Escherichia coli; assay: Minimum inhibitory concentration against Escherichia coli; assay type: functional; outline: as §1
[7] = Bacillus subtilis, read-out: MIC
[8] = Staphylococcus aureus, read-out: MIC
[9] = Escherichia coli, read-out: MIC

Question: With `CCCCOC(=O)[C@H]1C[C@@H](c2[nH]c(CCCC)nc2Cl)N(c2ccccc2)O1` (stereo in doubt; A) as the compound, how does the MIC [1, 7] read?
Answer: 7 µg/mL (≈ 17.2 µM)

Question: What about the MIC [2] of the same compound?
Answer: 13 µg/mL (≈ 32 µM)

Question: What about the MIC [3, 8] of the same compound?
Answer: 7 µg/mL (≈ 17.2 µM)

Question: What about the MIC [4] of the same compound?
Answer: 14 µg/mL (≈ 34.5 µM)

Question: What about the MIC [5] of the same compound?
Answer: 11 µg/mL (≈ 27.1 µM)

Question: What about the MIC [6, 9] of the same compound?
Answer: 10 µg/mL (≈ 24.6 µM)

Question: What does the source list for `CCCCOC(=O)[C@H]1C[C@@H](c2[nH]c(CCCC)nc2Cl)N(c2ccccc2)O1` (stereo in doubt; B)?
Answer: MIC [1]: 7 µg/mL (≈ 17.2 µM); MIC [2]: 28 µg/mL (≈ 69 µM); MIC [3]: 8 µg/mL (≈ 19.7 µM); MIC [4]: 36 µg/mL (≈ 88.7 µM); MIC [5]: 33 µg/mL (≈ 81.3 µM); MIC [6]: 11 µg/mL (≈ 27.1 µM)

Question: With `CN[C@@H]1[C@H](O[C@H]2[C@H](O[C@H]3[C@H](O)[C@@H](O)[C@H](N=C(N)N)[C@@H](O)[C@@H]3N=C(N)N)O[C@@H](C)[C@]2(O)C=O)O[C@@H](CO)[C@H](O)[C@H]1O` [STREPTOMYCIN] as the compound, how does the MIC [1, 7] read?
Answer: 3 µg/mL (≈ 5.16 µM)

Question: And the MIC [3, 8]?
Answer: 3 µg/mL (≈ 5.16 µM)

Question: And the MIC [6, 9]?
Answer: 6 µg/mL (≈ 10.3 µM)

Question: What does the source list for NYSTATIN?
Answer: MIC [2]: 14 µg/mL; MIC [4]: 12 µg/mL; MIC ([5]; Hapsidospora chrysogena): 11 µg/mL
